Measurements from ChEMBL document CHEMBL4400513, “Aurone derivatives as promising antibacterial agents against resistant Gram-positive pathogens” (Eur J Med Chem, 2019).
In brackets after ≈: the same amount, converted by molar mass. Activity calls are given as the source filed them. The calls are words filed in the database; no cut-off is given here.

Key:
[1] = system: Klebsiella pneumoniae; test: Antimicrobial activity against Klebsiella pneumoniae after 18 to 24 hrs in aerobic condition by two-fold serial dilutions method; format: functional
Summary of the method: (§1)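 Colonies grown overnight (~16 h) in Mueller-Hinton broth at 37 °C, 200 rpm, diluted 1/100 and grown to log phase (OD600 ~0.6), then diluted to ~10^5 bacteria/mL. Exposed to 0 to 500 µM in 1:2 series (0.2% DMSO final control), aerobic, 37 °C, 18–24 h. OD600 read; MIC = lowest concentration without visible growth; n = 3.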

[2] = system: Mycolicibacterium smegmatis; test: Bactericidal activity against Mycobacterium smegmatis in anaerobic condition; format: functional, organism-based
Summary of the method: (§2)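 From the MIC plates, 10 µL from each well without growth was streaked onto agar suited to the organism and incubated under that organism's growth conditions. Colonies were then counted; MBC = lowest concentration allowing ≤1 colony, i.e. killing 99.9% of bacteria.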

[3] = system: Aspergillus niger; test: Fungicidal activity against Aspergillus niger after 48 hrs; format: functional, organism-based
Summary of the method: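 A. niger in RPMI medium, two-fold serial dilutions 0–500 µM (0.2% DMSO final). Incubation at 35 °C for 48 h; OD600 read, MIC as the lowest concentration with no visible growth. Killing concentration determined by streaking 10 µL from no-growth wells on agar, where ≤1 colony grew. Triplicate.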

[4] = system: Escherichia coli; test: Antimicrobial activity against Escherichia coli […] K88 after 18 to 24 hrs in aerobic condition by two-fold serial dilutions method; format: functional
Summary of the method: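 Strains grown on LB at 37 °C aerobically, then in Mueller-Hinton broth overnight at 200 rpm and brought to log phase (OD600 ~0.6). About 10^5 bacteria/mL exposed to two-fold serial dilutions 0–500 µM, DMSO 0.2% final as control. Aerobic incubation at 37 °C for 18–24 h; OD600 read; MIC = lowest concentration inhibiting visible growth. n = 3.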

[5] = system: Candida albicans; test: Antifungal activity against Candida albicans after 2 to 5 days by two-fold serial dilutions method; format: functional
[6] = system: Lactococcus lactis; test: Antimicrobial activity against Lactococcus lactis after 18 to 24 hrs in aerobic condition by two-fold serial dilutions method; format: functional; summary of the method: as §1
[7] = system: Arthrobacter gandavensis; test: Antimicrobial activity against Arthrobacter gandavensis after 18 to 24 hrs in aerobic condition by two-fold serial dilutions method; format: functional; summary of the method: as §1
[8] = system: Klebsiella variicola; test: Antimicrobial activity against Klebsiella variicola after 18 to 24 hrs in aerobic condition by two-fold serial dilutions method; format: functional; summary of the method: as §1
[9] = system: Citrobacter farmeri; test: Antimicrobial activity against Citrobacter farmeri after 18 to 24 hrs in aerobic condition by two-fold serial dilutions method; format: functional; summary of the method: as §1
[10] = system: Helicobacter pylori; test: Antimicrobial activity against Helicobacter pylori after 18 to 24 hrs in anaerobic condition by two-fold serial dilutions method; format: functional
Summary of the method: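 Mueller-Hinton broth preculture grown to log phase (OD600 ~0.6), diluted to ~10^5 bacteria/mL. Serial 1:2 dilutions 0 to 500 µM, 0.2% DMSO final control. Incubated at 37 °C for 18–24 h under anaerobic conditions from a gas-pack system; OD600 read; MIC = lowest concentration without visible growth; triplicate.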

[11] = system: Aspergillus ochraceus; test: Antifungal activity against Aspergillus ochraceus after 2 to 5 days by two-fold serial dilutions method; format: functional
Summary of the method: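 Broth two-fold serial dilution MIC, 0 to 500 µM (1:2 steps), from 200 mM DMSO stocks; 0.2% DMSO final as vehicle control. Inoculum about 10^5 cells/mL. Strains maintained on potato dextrose agar and in RPMI medium. Plates held at room temperature for 2 to 5 days, OD600 read; MIC = lowest concentration preventing visible growth; independent triplicate.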

[12] = system: Clostridioides difficile; test: Antimicrobial activity against Clostridium difficile after 18 to 24 hrs in anaerobic condition by two-fold serial dilutions method; format: functional
Summary of the method: (§3)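 Precultures in BHI broth at 37 °C in an anaerobic cabinet, grown to log phase (OD600 ~0.6), then seeded at ~10^5 bacteria/mL. Two-fold dilutions from 0 to 500 µM, 0.2% DMSO final as control. Plates incubated anaerobically at 37 °C for 18–24 h, OD600 read; MIC = lowest concentration giving no visible growth; independent triplicate.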

[13] = system: Candida albicans; test: Fungicidal activity against Candida albicans; format: functional, organism-based
Summary of the method: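 C. albicans in RPMI buffered with 0.165 M MOPS (pH 7.0). Two-fold serial dilutions from 0 to 500 µM, 0.2% DMSO final. Plates incubated at 35 °C for 24 h; OD600 read, MIC taken as the lowest concentration with no visible growth. Fungicidal concentration defined by ≤1 colony after streaking 10 µL of no-growth wells on agar. n = 3.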

[14] = system: Penicillium verrucosum; test: Fungicidal activity against Penicillium verrucosum; format: functional, organism-based
Summary of the method: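 Filamentous fungi grown on potato dextrose agar and tested in RPMI medium with two-fold serial dilutions (0–500 µM, 0.2% DMSO final). Plates held at room temperature for 2 to 5 days, then OD600 read; MIC taken as the lowest concentration with no visible growth. The fungicidal endpoint is ≤1 colony after streaking 10 µL of no-growth wells on agar. n = 3.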

[15] = system: Clostridium perfringens; test: Antimicrobial activity against Clostridium perfringens after 24 to 72 hrs in anaerobic condition by two-fold serial dilutions method; format: functional
Summary of the method: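 C. perfringens grown in BHI at 37 °C anaerobically and brought to log phase (OD600 ~0.6). About 10^5 bacteria/mL with two-fold serial dilutions 0–500 µM, DMSO 0.2% final as control. Incubated 24 h at 37 °C in anaerobic cabinet; OD600 read; MIC = lowest concentration with no visible growth. Independent triplicate.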

[16] = system: Blautia producta; test: Antimicrobial activity against Clostridium coccoides after 18 to 24 hrs in anaerobic condition by two-fold serial dilutions method; format: functional; summary of the method: as §3
[17] = system: Bacillus subtilis; test: Bactericidal activity against Nisin-resistant Bacillus subtilis in aerobic condition; format: functional, organism-based
[18] = system: Citrobacter rodentium; test: Antimicrobial activity against Citrobacter rodentium after 18 to 24 hrs in aerobic condition by two-fold serial dilutions method; format: functional; summary of the method: as §1
[19] = system: Acinetobacter baumannii; test: Antimicrobial activity against Acinetobacter baumannii MRS after 18 to 24 hrs in aerobic condition by two-fold serial dilutions method; format: functional; summary of the method: as §1
[20] = system: Klebsiella pneumoniae; test: Bactericidal activity against Klebsiella pneumoniae in aerobic condition; format: functional, organism-based; summary of the method: as §2
[21] = system: Vibrio diabolicus; test: Bactericidal activity against Vibrio diabolicus in aerobic condition; format: functional, organism-based
Summary of the method: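 MH broth; log-phase bacteria (OD600 ~0.6) diluted to ~10^5 bacteria/mL and exposed to two-fold serial dilutions (0–500 µM; 0.2% DMSO final as vehicle control) at 37 °C, aerobic, 18–24 h. MIC is the lowest concentration preventing visible growth (OD600). MBC is found by streaking 10 µL from no-growth wells onto agar; the MBC is the concentration where ≤1 colony grew. n = 3.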

[22] = system: Vibrio alginolyticus; test: Antimicrobial activity against Vibrio alginolyticus after 18 to 24 hrs in aerobic condition by two-fold serial dilutions method; format: functional; summary of the method: as §1
[23] = system: Shigella flexneri; test: Antimicrobial activity against Shigella flexneri after 18 to 24 hrs in aerobic condition by two-fold serial dilutions method; format: functional; summary of the method: as §1

SMILES	MIC [1]	Activity [2]	Activity [3]	MIC [4]	MIC [5]	MIC [6]	MIC [7]	MIC [8]	MIC [9]	MIC [10]	MIC [11]	MIC [12]	Activity [13]	Activity [14]	MIC [15]	MIC [16]	Activity [17]	MIC [18]	MIC [19]	Activity [20]	also measured
O=C1/C(=C/c2ccccc2)Oc2cc(O)cc(O)c21	> 500 µM	Active	Active	> 500 µM	> 500 µM	15.6 µM (≈ 3.97 µg/mL)	31.2 µM (≈ 7.95 µg/mL)	> 500 µM	> 500 µM	15.6 µM (≈ 3.97 µg/mL)	> 500 µM	62.5 µM (≈ 15.9 µg/mL)	Active	Active	7.8 µM (≈ 1.98 µg/mL)	500 µM (≈ 127 µg/mL)	Active	> 500 µM	> 500 µM	Active	Activity [21]: Active; MIC [22]: 31.2 µM (≈ 7.95 µg/mL); MIC [23]: > 500 µM
COc1cc(/C=C2\Oc3cc(O)cc(O)c3C2=O)ccc1OCc1ccccc1	> 500 µM	Active	Active	> 500 µM	125 µM (≈ 48.8 µg/mL)	31.2 µM (≈ 12.2 µg/mL)	31.2 µM (≈ 12.2 µg/mL)	> 500 µM	> 500 µM	15.6 µM (≈ 6.09 µg/mL)	> 500 µM	31.2 µM (≈ 12.2 µg/mL)	Active	Active	31.2 to 62.5 µM (≈ 12.2 to 24.4 µg/mL)	250 µM (≈ 97.6 µg/mL)	Active	> 500 µM	> 500 µM	Active	Activity [21]: Active; MIC [22]: 3.9 µM (≈ 1.52 µg/mL); MIC [23]: > 500 µM
O=C1/C(=C/c2ccc(F)cc2)Oc2cc(O)cc(O)c21	> 500 µM	Active	Active	> 500 µM	> 500 µM	15.6 µM (≈ 4.25 µg/mL)	15.6 µM (≈ 4.25 µg/mL)	> 500 µM	> 500 µM	> 500 µM	> 500 µM	62.5 µM (≈ 17 µg/mL)	Active	Active	31.2 to 62.5 µM (≈ 8.51 to 17 µg/mL)	> 500 µM	Active	> 500 µM	> 500 µM	Active	Activity [21]: Active; MIC [22]: 125 µM (≈ 34 µg/mL); MIC [23]: > 500 µM
